Results as given in ChEMBL document CHEMBL3351826, “Synthesis of pyrazolo[4,3-e][1,2,4]triazine sulfonamides, novel Sildenafil analogs with tyrosinase inhibitory activity” (Bioorg Med Chem, 2014).
Converted amounts (≈) assume the structure as drawn. The source made the active and inactive calls. The calls are words filed in the database; no cut-off is given here.

How the values were obtained:
Leptosphaeria sacchari [1] = experiment: Inhibition of Leptosphaeria sacchari tyrosinase using L-DOPA as substrate assessed as remaining activity at 0.3 mg/ml incubated for 10 mins prior to substrate addition […] by spectrophotometry
[2] = Inhibition of Leptosphaeria sacchari tyrosinase using L-DOPA as substrate incubated for 10 mins prior to substrate addition […] by spectrophotometry
Leptosphaeria sacchari [3] = experiment: Inhibition of Leptosphaeria sacchari tyrosinase using L-DOPA as substrate at 0.3 mg/ml incubated for 10 mins prior to substrate addition […] by spectrophotometry
Oryctolagus cuniculus = species: Oryctolagus cuniculus; experiment: Inhibition of rabbit platelet PDE5A using [3H]cGMP as substrate at 1 uM after 30 mins by scintillation proximity assay
In short: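 PDE5A isolated from rabbit platelets; tritium scintillation proximity assay in 50 mM Tris-HCl pH 7.5 with 8.3 mM MgCl2 and 1.7 mM EGTA. Compounds tested at 1 µM from DMSO stock, final DMSO <1%. Enzyme limited to ≤15% substrate hydrolysis. Duplicates. % inhibition = [1 − (CPM sample − blank)/(CPM water control − blank)] × 100.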

Leptosphaeria sacchari [4] = experiment: Inhibition of Leptosphaeria sacchari tyrosinase using L-DOPA as substrate at 0.1 mM incubated for 10 mins prior to substrate addition […] by spectrophotometry
Leptosphaeria sacchari [5] = experiment: Inhibition of Leptosphaeria sacchari tyrosinase using L-DOPA as substrate at 1 mM incubated for 10 mins prior to substrate addition […] by spectrophotometry

Row | SMILES | Activity (Leptosphaeria sacchari [1]) | IC50 [2] | inhibition (Leptosphaeria sacchari [3]) | inhibition (Oryctolagus cuniculus) | inhibition (Leptosphaeria sacchari [4]) | inhibition (Leptosphaeria sacchari [5])
1 | CCOc1ccc(S(=O)(=O)NCCNS(=O)(=O)c2ccc(OCC)c(-c3nnc4c(n3)c(C)nn4C)c2)cc1-c1nnc2c(n1)c(C)nn2C | 20.2% | 900 µg/mL (≈ 1250 µM) | 79.7% | 28.1% | – | –
2 | CCOc1ccc(S(=O)(=O)N2CCN(S(=O)(=O)c3ccc(OCC)c(-c4nnc5c(n4)c(C)nn5C)c3)CC2)cc1-c1nnc2c(n1)c(C)nn2C | – | – | – | 11.4% | – | –
3 | CCCc1nn(C)c2c(=O)[nH]c(-c3cc(S(=O)(=O)N4CCN(C)CC4)ccc3OCC)nc12 | – | – | – | 98.9% | – | –
4 | CCOc1ccc(S(=O)(=O)N2CCCNCC2)cc1-c1nnc2c(n1)c(C)nn2C | 33.5% | 100 µg/mL (≈ 232 µM) | 62.1% | 0.6% | – | –
5 | c1nnc2[nH]ncc2n1 | – | – | – | – | 48% | Active
6 | CCOc1ccc(S(=O)(=O)N2CCCN(S(=O)(=O)c3ccc(OCC)c(-c4nnc5c(n4)c(C)nn5C)c3)CC2)cc1-c1nnc2c(n1)c(C)nn2C | – | – | – | 26.7% | – | –
7 | CCOc1ccc(S(=O)(=O)NCCN2CCOCC2)cc1-c1nnc2c(n1)c(C)nn2C | 37.9% | 150 µg/mL (≈ 325 µM) | 62.1% | 13.3% | – | –
8 | CCOc1ccc(S(=O)(=O)N(CC)CC)cc1-c1nnc2c(n1)c(C)nn2C | 31.7% | 120 µg/mL (≈ 297 µM) | 68.3% | 16.4% | – | –
9 | CCOc1ccc(S(=O)(=O)NCCN)cc1-c1nnc2c(n1)c(C)nn2C | 3.7% | 70 µg/mL (≈ 179 µM) | 96.3% | 0% | – | –
10 | CCOc1ccc(S(=O)(=O)NCCO)cc1-c1nnc2c(n1)c(C)nn2C | 60.5% | 100 µg/mL (≈ 255 µM) | 39.5% | – | – | –

Second part, led by results:

Row | Activity (Leptosphaeria sacchari [1]) | IC50 [2] | inhibition (Leptosphaeria sacchari [3]) | inhibition (Oryctolagus cuniculus) | SMILES | inhibition (Leptosphaeria sacchari [4]) | inhibition (Leptosphaeria sacchari [5])
11 | 42.9% | 120 µg/mL (≈ 261 µM) | 57.1% | 5.8% | CCCc1nn(C)c2nnc(-c3cc(S(=O)(=O)N4CCN(C)CC4)ccc3OCC)nc12 | – | –
12 | 45.2% | 140 µg/mL (≈ 324 µM) | 54.8% | 0% | CCOc1ccc(S(=O)(=O)N2CCN(C)CC2)cc1-c1nnc2nn(C)c(C)c2n1 | – | –
13 | 41.2% | 110 µg/mL (≈ 255 µM) | 58.8% | 6% | CCOc1ccc(S(=O)(=O)N2CCN(C)CC2)cc1-c1nnc2c(n1)c(C)nn2C | – | –
14 | 48.6% | 150 µg/mL (≈ 358 µM) | 51.4% | 0% | CCOc1ccc(S(=O)(=O)N2CCOCC2)cc1-c1nnc2c(n1)c(C)nn2C | – | –
15 | 40.2% | 120 µg/mL (≈ 288 µM) | 59.8% | 29.5% | CCOc1ccc(S(=O)(=O)N2CCCCC2)cc1-c1nnc2c(n1)c(C)nn2C | – | –
16 | 29.5% | 80 µg/mL (≈ 192 µM) | 70.5% | 26.5% | CCOc1ccc(S(=O)(=O)N2CCNCC2)cc1-c1nnc2c(n1)c(C)nn2C | – | –
17 | 39.6% | 90 µg/mL (≈ 224 µM) | 60.4% | 24.1% | CCOc1ccc(S(=O)(=O)N2CCCC2)cc1-c1nnc2c(n1)c(C)nn2C | – | –
